Results published in article PMC7216793 (Molecular pharmaceutics, 2020).

What was measured:
[1] = shake flask solubility at different pH, UV at 270 nm; format: physicochemical; details: 24 h shake flask
In short: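 2 mg closed form in 200 μL buffered water was shaken 24 h in a closed vial. It was centrifuged 5 min at 16000 × g and supernatant pH was measured. Three 10 μL aliquots were diluted into 50:50 methanol/25 mM phosphate pH 10 and read at 270 nm. Concentration came from a calibration curve in the same diluent. Three independent measurements per pH.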

[2] = acid titration of basic MIDD0301 solution with 1 N HCl; format: physicochemical; details: 50 μM in 0.1 N NaOH, water with 30 % DMSO; nonlinear regression
[3] = spectrophotometric pH transition; format: physicochemical; details: absorbance difference at 252 and 292 nm vs pH
In short: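 Closed or open form at 50 μM (1% DMSO), in buffers adjusted to 0.1 M ionic strength with KCl: 50 mM phosphoric acid pH 1–2, 50 mM acetate pH 3–5, 50 mM phosphate pH 6–8, 12.5 mM borate pH 9. After 24 h at rt, spectra were read 230–400 nm, DMSO blank subtracted (two experiments, duplicate). Summed absorbance differences at 252/292 nm vs pH were fitted by nonlinear regression.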

[4] = mass spectrometry analysis of pH dependent ratio of closed and open MIDD0301; format: physicochemical
In short: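 Closed form at 50 μM in water was brought to pH 1 with 0.1 M HCl. It was then stepped up to pH 9 with 10% ammonium hydroxide, taking an aliquot at each pH. Aliquots stood 24 h at rt, then final pH was measured. Each was infused directly into the MS without LC or added solvent. Closed:open ratio came from peak heights at 414 and 432 m/z.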

[5] = kinetics of ring opening and closing by 1H-NMR; format: physicochemical; details: 0.1 N DCl in 50:50 D2O:d6-DMSO
[6] = kinetics of ring opening and closing by UV absorbance at 246 nm; format: physicochemical; details: UV 246 nm, aqueous 0.1 N HCl
In short: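 Four replicate wells, each with 5 μL of 1 mM closed form plus 75 μL aqueous acid (0.1 N HCl; final 62.5 μM). A246 read every 30 s for 260 min, with a DMSO-containing buffer blank subtracted. Averaged absorbance-time curves (n = 4) were fitted by first-order kinetics to give k and half-life.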

[7] = logD oct/wat at different pH; format: physicochemical; details: 1-octanol/buffered water, 24 h
In short: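 Shake-flask partition of the closed form. 200 μL of 2.5 mM in 1-octanol was added to 300 μL water-saturated octanol and 500 μL octanol-saturated buffer (pH 1–9). Vials were shaken overnight and left 1 h to separate. Aliquots of each layer were diluted in octanol or buffer and read at 270 nm (isosbestic). Concentrations came from per-phase calibration curves. Run in triplicate.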

[8] = pharmacokinetic study in mice: blood, lung and brain concentrations by LC-MS/MS; format: in vivo, Swiss Webster mice
In short: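 Six-week-old female Swiss Webster mice (SPF) received closed or open form by intragastric gavage at 25 mg/kg in various vehicles (n = 4). At 60 min, heparinised blood was drawn by cardiac puncture and non-perfused brain and lungs were harvested. Samples were extracted in methanol with internal standard. Both forms were quantified by LC-MS/MS (C18; methanol/water, 0.1% formic acid; positive mode).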

[9] = system: asthmatic mice (ovalbumin sensitized and challenged model); details: cited from earlier work
[10] = oral dosages of 1000 mg/kg; cited from earlier work
[11] = 28 day dosing of 100 mg/kg; cited from earlier work
[12] = system: airway resistance induced with methacholine; details: airway resistance induced with 25 mg/ml methacholine; cited from earlier work
[13] = earlier work, no reference given; cited from earlier work
[14] = system: ASM; details: cited from earlier work
[15] = mice, 25 mg/kg oral, 60 min, Entry 1: 2.5 % PEG400, 98 % HPMC (2 % in water), pH 6.1
[16] = mice, 25 mg/kg oral, 60 min, Entry 2: 40 % propylene glycol, 60 % HPMC (2 % in water), pH 5.9
[17] = mice, 25 mg/kg oral, 60 min, Entry 4: 2.5 % PEG400, 98 % HPMC (2 % in PBS, pH 7.4)
[18] = mice, 25 mg/kg oral, 60 min, Entry 4: 2.5 % PEG400, 98 % HPMC (2 % in PBS, pH 7.4), listed as Closed MIDD0301, 25 mg/kg
[19] = mice, 25 mg/kg oral, 60 min, Entry 4: 2.5 % PEG400, 98 % HPMC (2 % in PBS, pH 7.4), listed as closed MIDD0301, 25 mg/kg
[20] = mice, 25 mg/kg oral, 60 min, Entry 5: pretreatment with omeprazole (30 mg/kg), 2.5 % PEG400, 98 % HPMC (2 % in PBS)

C[C@H]1N=C(c2ccccc2F)c2cc(Br)ccc2-n2cnc(C(=O)O)c21 [MIDD0301]
aqueous solubility ([1]; neutral pH): > 3000 µg/mL | aqueous solubility ([1]; pH 3.9): < 100 µg/mL | pH of inflection, acid titration [2]: 4.69 | pH of the spectrophotometric transition [3]: 4.34 | closed MIDD0301 remaining by MS ([4]; 0.1 N HCl, after 24 h): 10% | open MIDD0301 share by MS ([4]; pH 6, after 24 h): 17% | open MIDD0301 share by MS ([4]; pH 7 and higher, 24 h): 2% | calculated equilibrium pH (equal peak heights of closed and open form) ([4]; water, 24 h, MS 414 vs 432 m/z): 4.3 | pH range in which the equilibrium between open and closed form was observed ([4]; water, MS): 4–5 | kacid, conversion of closed to open MIDD0301 ([5]; 2.4 mM, pseudo first order): 0.050 min⁻¹ | half-life of ring opening [5]: 13.7 min | kacid, conversion of closed to open MIDD0301 ([6]; 62.5 μM): 0.142 min⁻¹ | half-life in 0.1 N HCl [6]: 4.8 min | pH range of highest concentration in 1-octanol [7]: 2–5 | percentage of open MIDD0301 in comparison to closed MIDD0301 ([8]; all biological samples, all formulations): ≤ 4% | Concentration of closed MIDD0301, Brain [8, 15]: 87 ± 27 nM | Concentration of open MIDD0301, Blood [8, 15]: 9 ± 3 nM | Concentration of open MIDD0301, Brain [8, 15]: 3 ± 1 nM | Concentration of open MIDD0301, Lung [8, 15]: 5 ± 2 nM | open MIDD0301, % of closed MIDD0301, Blood [8, 15]: 3% | open MIDD0301, % of closed MIDD0301, Brain [8, 15]: 2% | open MIDD0301, % of closed MIDD0301, Lung [8, 15]: 2% | concentration of open MIDD0301 as % of closed MIDD0301, all samples ([8]; mice, 25 mg/kg oral, 60 min, Entry 1, blood, lung, brain): 2–3% | Concentration of closed MIDD0301, Brain [8, 16]: 104 ± 42 nM | Concentration of open MIDD0301, Blood [8, 16]: 6 ± 2 nM | Concentration of open MIDD0301, Brain [8, 16]: 3 ± 1 nM | Concentration of open MIDD0301, Lung [8, 16]: 9 ± 2 nM | open MIDD0301, % of closed MIDD0301, Blood [8, 16]: 3% | open MIDD0301, % of closed MIDD0301, Brain [8, 16]: 3% | open MIDD0301, % of closed MIDD0301, Lung [8, 16]: 2% | Concentration of closed MIDD0301, Brain [8, 17]: 130 ± 24 nM | Concentration of open MIDD0301, Blood [8, 17]: 18 ± 14 nM | Concentration of open MIDD0301, Brain [8, 17]: 4 ± 3 nM | Concentration of open MIDD0301, Lung [8, 17]: 28 ± 19 nM | open MIDD0301, % of closed MIDD0301, Blood [8, 17]: 4% | open MIDD0301, % of closed MIDD0301, Brain [8, 17]: 3% | open MIDD0301, % of closed MIDD0301, Lung [8, 17]: 2% | Concentration of closed MIDD0301, Blood [8, 18]: 413 ± 116 nM | Concentration of closed MIDD0301, Lung [8, 18]: 1745 ± 1121 nM | Concentration of closed MIDD0301, Blood [8, 19]: 413 nM | Concentration of closed MIDD0301, Lung [8, 19]: 2046 nM | Concentration of closed MIDD0301, Blood [8, 20]: 516 ± 180 nM | Concentration of closed MIDD0301, Brain [8, 20]: 159 ± 33 nM | Concentration of closed MIDD0301, Lung [8, 20]: 2046 ± 1155 nM | Concentration of open MIDD0301, Blood [8, 20]: 20 ± 8 nM | Concentration of open MIDD0301, Brain [8, 20]: 4 ± 2 nM | Concentration of open MIDD0301, Lung [8, 20]: 32 ± 21 nM | open MIDD0301, % of closed MIDD0301, Blood [8, 20]: 4% | open MIDD0301, % of closed MIDD0301, Brain [8, 20]: 3% | open MIDD0301, % of closed MIDD0301, Lung [8, 20]: 2% | MIDD0301 in non-perfused brain as % of lung concentration ([8]; mice, oral, under these specific conditions (Conclusions)): less than 10% | IL-17A, IL-4 and TNFα in the lungs ([9]; asthmatic mice): reduction | airway hyperresponsiveness to methacholine challenge ([9]; oral 100 mg/kg): reduced airway hyperresponsiveness | eosinophil, CD4+ T cell and macrophage numbers in the lungs ([9]; oral 100 mg/kg): reduced | CNS effects in sensorimotor studies [10]: no CNS effects | humoral immune response to T-dependent antigen dinitrophenyl-keyhole limpet haemocyanin [11]: no change | signs of toxicity [11]: no signs of toxicity | nebulized dose sufficient to overcome airway resistance [12]: 0.8 mg/kg | oral dosage required to achieve pharmacological effects [13]: 50 mg/kg

CC(C)c1cccc(C(C)C)c1O [propofol]
effect on airway smooth muscle [14]: relaxed ASM
